In ChEMBL document CHEMBL3227928, “Phosphonate analogue of 2'-deoxy-5-fluorouridylic acid” (J Med Chem, 1979):

Experiments:
[1] = Inhibition of coliphage T2 thymidylate synthetase using dUMP as substrate preincubated for 20 mins followed by substrate addition; parameters: species or system Enterobacteria phage T2
Outline: (§1)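 Enzyme and inhibitor preincubated 20 min at 30 °C in assay mix with 0.11 M 2-mercaptoethanol, 3 × 10^-4 M tetrahydrofolate, 0.012 M formaldehyde and 0.021 M MgCl2. Reaction started by adding dUMP to 4 × 10^-5 M. Enzyme concentrations were 8 × 10^-9 M for L. casei, 8 × 10^-9 M for E. coli (calculated assuming the L. casei turnover number) and 4 × 10^-9 M for T2. Concentration giving 50% inhibition reported.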

[2] = biological target: T1, Thymidylate synthase (Lactobacillus casei) (UniProt P00469); test: Inhibition of Lactobacillus casei thymidylate synthetase using dUMP as substrate at 20 uM preincubated for 20 mins followed by substrate addition relative to control; conditions: Lacticaseibacillus casei
T1 sequence (whole entry): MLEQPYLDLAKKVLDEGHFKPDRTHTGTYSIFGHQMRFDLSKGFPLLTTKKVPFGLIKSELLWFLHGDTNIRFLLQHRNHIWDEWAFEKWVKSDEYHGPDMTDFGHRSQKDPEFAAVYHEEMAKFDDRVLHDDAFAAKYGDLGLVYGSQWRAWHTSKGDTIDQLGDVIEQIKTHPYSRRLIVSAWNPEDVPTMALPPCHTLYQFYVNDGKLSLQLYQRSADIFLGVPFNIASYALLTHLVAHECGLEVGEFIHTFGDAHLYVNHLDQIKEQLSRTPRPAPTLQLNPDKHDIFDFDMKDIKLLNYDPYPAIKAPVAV

[3] = Cytotoxicity against human Hep2 cells assessed as growth inhibition; format: functional; conditions: HEp-2, read-out: ED50 (the source's name)
[4] = biological target: T1, Thymidylate synthase (Lactobacillus casei); test: Inhibition of Lactobacillus casei thymidylate synthetase using dUMP as substrate at 20 uM preincubated for 40 mins followed by substrate addition relative to control; conditions: Lacticaseibacillus casei
[5] = biological target: T1, Thymidylate synthase (Lactobacillus casei); test: Inhibition of Lactobacillus casei thymidylate synthetase using dUMP as substrate at 20 uM preincubated for 0 mins followed by substrate addition relative to control; conditions: Lacticaseibacillus casei
[6] = biological target: T1, Thymidylate synthase (Lactobacillus casei); test: Inhibition of Lactobacillus casei thymidylate synthetase using dUMP as substrate at 20 uM preincubated for 5 mins followed by substrate addition relative to control; conditions: Lacticaseibacillus casei
[7] = Inhibition of Escherichia coli thymidylate synthetase using dUMP as substrate preincubated for 20 mins followed by substrate addition; outline: as §1
[8] = biological target: T2, Thymidylate synthase (Lactobacillus casei, UniProt P00469); test: Inhibition of Lactobacillus casei thymidylate synthetase using dUMP as substrate preincubated for 20 mins followed by substrate addition; parameters: species or system Lacticaseibacillus casei; outline: as §1
T2 sequence (P00469 whole entry): T1 sequence (whole entry)

[9] = biological target: T1, Thymidylate synthase (Lactobacillus casei); test: Inhibition of Lactobacillus casei thymidylate synthetase using dUMP as substrate at 20 uM preincubated for 10 mins followed by substrate addition relative to control; conditions: Lacticaseibacillus casei

- IC50 [1]: 0.06 µM
- inhibition [2]: 75%
- inhibition [4]: 85%
- inhibition [5]: 0%
- inhibition [6]: 45%
- IC50 [7]: 0.6 µM
- IC50 [8]: 7 µM
- inhibition [9]: 64%
SMILES: O=c1[nH]c(=O)n([C@H]2C[C@H](O)[C@@H](CCP(=O)(O)O)O2)cc1F
- EC50 [3]: 45 µM
